Laboratory results as given in ChEMBL document CHEMBL4732237, “Discovery of 4-alkoxy-2-aryl-6,7-dimethoxyquinolines as a new class of topoisomerase I inhibitors endowed with potent in vitro anticancer activity” (2021).

Key:
Assay type in all cases: functional
COLO 205 = experiment: Growth inhibition of human COLO 205 cells incubated for 48 hrs by sulforhodamine B assay
Method in brief: (§1)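 NCI five-dose screen covering 0.01–100 µM, prepared as 10-fold or ½-log dilutions from DMSO stock. Cells in RPMI 1640 with 5% FBS were exposed for 48 h at 37 °C after 24 h preincubation. Adherent cells were fixed with TCA (final 10%) and suspension cells were settled before fixing. Stain was SRB, read at 515 nm. GI50 = 50% reduction in net protein increase versus control, with Tz taken at drug addition.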

UACC-257 = experiment: Growth inhibition of human UACC-257 cells incubated for 48 hrs by sulforhodamine B assay
Method in brief: (§2)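 NCI five-dose assay, with drug stocks in DMSO diluted in medium to five concentrations (10-fold or ½-log series). Cells in RPMI 1640/5% FBS were pre-incubated 24 h, and time-zero plates were TCA-fixed at drug addition. After 48 h at 37 °C, cells were TCA-fixed, SRB-stained and read at 515 nm. GI50 is from [(Ti-Tz)/(C-Tz)]×100 = 50, TGI from Ti = Tz, and LC50 from [(Ti-Tz)/Tz]×100 = -50.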

CAKI-1 = experiment: Growth inhibition of human CAKI-1 cells incubated for 48 hrs by sulforhodamine B assay; method in brief: as §1
IGROV-1 = experiment: Growth inhibition of human IGROV-1 cells incubated for 48 hrs by sulforhodamine B assay; method in brief: as §1
OVCAR-8 = experiment: Growth inhibition of human OVCAR-8 cells incubated for 48 hrs by sulforhodamine B assay
Method in brief: (§3)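 NCI five-dose screen (0.01–100 µM; five concentrations plus control). Cells grown in RPMI 1640/5% FBS/2 mM L-glutamine and preincubated 24 h, with time-zero plates TCA-fixed. Drug exposure 48 h at 37 °C, followed by SRB protein staining and reading at 515 nm. GI50 is the concentration at [(Ti-Tz)/(C-Tz)]×100 = 50.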

EKVX = experiment: Growth inhibition of human EKVX cells incubated for 48 hrs by sulforhodamine B assay; method in brief: as §1
SW-620 = experiment: Growth inhibition of human SW-620 cells incubated for 48 hrs by sulforhodamine B assay; method in brief: as §2
SR = experiment: Growth inhibition of human SR cells incubated for 48 hrs by sulforhodamine B assay; method in brief: as §3
SF-295 = experiment: Growth inhibition of human SF-295 cells incubated for 48 hrs by sulforhodamine B assay; method in brief: as §3
MDA-MB-468 = experiment: Growth inhibition of human MDA-MB-468 cells incubated for 48 hrs by sulforhodamine B assay; method in brief: as §1
SK-MEL-5 = experiment: Growth inhibition of human SK-MEL-5 cells incubated for 48 hrs by sulforhodamine B assay; method in brief: as §3
K562 = experiment: Growth inhibition of human K562 cells incubated for 48 hrs by sulforhodamine B assay; method in brief: as §1
SK-MEL-28 = experiment: Growth inhibition of human SK-MEL-28 cells incubated for 48 hrs by sulforhodamine B assay; method in brief: as §3
LOX IMVI = experiment: Growth inhibition of human LOX IMVI cells incubated for 48 hrs by sulforhodamine B assay; method in brief: as §1
HCT-15 = experiment: Growth inhibition of human HCT-15 cells incubated for 48 hrs by sulforhodamine B assay; method in brief: as §1
MDA-MB-435 = experiment: Growth inhibition of human MDA-MB-435 cells incubated for 48 hrs by sulforhodamine B assay; method in brief: as §1
UACC-62 = experiment: Growth inhibition of human UACC-62 cells incubated for 48 hrs by sulforhodamine B assay; method in brief: as §2
MDA-MB-231 = experiment: Growth inhibition of human MDA-MB-231 cells incubated for 48 hrs by sulforhodamine B assay; method in brief: as §1
CCRF-CEM = experiment: Growth inhibition of human CCRF-CEM cells incubated for 48 hrs by sulforhodamine B assay; method in brief: as §1
786-0 = experiment: Growth inhibition of human 786-0 cells incubated for 48 hrs by sulforhodamine B assay; method in brief: as §1
A549 = experiment: Growth inhibition of human A549 cells incubated for 48 hrs by sulforhodamine B assay; method in brief: as §1
HCT-29 = experiment: Growth inhibition of human […] cells incubated for 48 hrs by sulforhodamine B assay; method in brief: as §1
OVCAR-3 = experiment: Growth inhibition of human OVCAR-3 cells incubated for 48 hrs by sulforhodamine B assay; method in brief: as §3
DU-145 = experiment: Growth inhibition of human DU-145 cells incubated for 48 hrs by sulforhodamine B assay; method in brief: as §1
SF-268 = experiment: Growth inhibition of human SF-268 cells incubated for 48 hrs by sulforhodamine B assay; method in brief: as §3
SK-MEL-2 = experiment: Growth inhibition of human SK-MEL-2 cells incubated for 48 hrs by sulforhodamine B assay; method in brief: as §3
HL-60(TB) = experiment: Growth inhibition of human HL-60(TB) cells incubated for 48 hrs by sulforhodamine B assay
Method in brief: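 NCI-60 five-dose screen. Cells in RPMI 1640 with 5% FBS and 2 mM L-glutamine were plated at 5000–40,000 cells/well and preincubated 24 h at 37 °C, 5% CO2. Drugs in DMSO were given at five serial 10-fold or ½-log dilutions for 48 h. Adherent cells fixed with 10% TCA (final); suspension cells fixed after settling. SRB stained; A515. GI50 from [(Ti-Tz)/(C-Tz)]x100 = 50.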

SNB-19 = experiment: Growth inhibition of human SNB-19 cells incubated for 48 hrs by sulforhodamine B assay; method in brief: as §3
NCI-H23 = experiment: Growth inhibition of human NCI-H23 cells incubated for 48 hrs by sulforhodamine B assay; method in brief: as §3

| Compound | GI50 (COLO 205) [µM] | GI50 (UACC-257) [µM] | GI50 (CAKI-1) [µM] | GI50 (IGROV-1) [µM] | GI50 (OVCAR-8) [µM] | GI50 (EKVX) [µM] | GI50 (SW-620) [µM] | GI50 (SR) [µM] | GI50 (SF-295) [µM] | GI50 (MDA-MB-468) [µM] | GI50 (SK-MEL-5) [µM] | GI50 (K562) [µM] | GI50 (SK-MEL-28) [µM] | GI50 (LOX IMVI) [µM] | TGI (LOX IMVI) [µM] | GI50 (HCT-15) [µM] | GI50 (MDA-MB-435) [µM] | GI50 (UACC-62) [µM] | GI50 (MDA-MB-231) [µM] | GI50 (CCRF-CEM) [µM] | other results |
| --- | --- | --- | --- | --- | --- | --- | --- | --- | --- | --- | --- | --- | --- | --- | --- | --- | --- | --- | --- | --- | --- |
| COc1cc2nc(-c3ccc(Cl)cc3)cc(OCCCN3CCOCC3)c2cc1OC | 0.62 | 1.92 | 0.305 | 0.99 | 2.15 | 1.73 | 3.57 | 0.414 | 1.08 | 1.83 | 0.832 | 2.71 | 1.52 | 0.217 | 0.592 | 0.754 | 1.9 | 2.26 | 1.01 | 3.35 | GI50 (786-0): 1.94 µM; GI50 (A549): 2.02 µM; GI50 (HCT-29): 0.61 µM |
| COc1cc2nc(-c3ccc(Cl)cc3)cc(OCCCN3CCCC3)c2cc1OC | 0.459 | 1.96 | 0.303 | 0.881 | 1.19 | 1.21 | 3.12 | 0.251 | 1.22 | 1.28 | 0.961 | 1.06 | 1.48 | 0.191 | 0.446 | 0.567 | 2.72 | 2.03 | 0.907 | 2.14 | GI50 (OVCAR-3): 2.71 µM; GI50 (DU-145): 2.15 µM; GI50 (SF-268): 2.53 µM; GI50 (SK-MEL-2): 2.16 µM; GI50 (HL-60(TB)): 2.72 µM; GI50 (786-0): 2.78 µM; GI50 (SNB-19): 3.14 µM; GI50 (A549): 1.52 µM; GI50 (HCT-29): 0.454 µM; GI50 (NCI-H23): 2.45 µM |
| COc1cc2nc(-c3ccc(C(F)(F)F)cc3)cc(OCCCN3CCC(O)CC3)c2cc1OC | 0.456 | 2.28 | 0.376 | 0.9 | 1.66 | 1.03 | 3.53 | 0.274 | 1.61 | 1.63 | 1.43 | 1.79 | 2.38 | 0.19 | 0.447 | 0.667 | 2.76 | 2.61 | 0.919 | 3.26 | GI50 (OVCAR-3): 6.1 µM; GI50 (DU-145): 4.96 µM; GI50 (SF-268): 5.76 µM; GI50 (SK-MEL-2): 3.85 µM; GI50 (HL-60(TB)): 13.9 µM; GI50 (786-0): 4.72 µM; GI50 (SNB-19): 10.5 µM; GI50 (A549): 1.65 µM; GI50 (HCT-29): 0.486 µM; GI50 (NCI-H23): 6.16 µM |
